The results in this text go back to ChEMBL document CHEMBL2177027, “Exploring the directionality of 5-substitutions in a new series of 5-alkylaminopyrazolo[4,3-e]1,2,4-triazolo[1,5-c]pyrimidine as a strategy to design novel human a(3) adenosine receptor antagonists” (J Med Chem, 2012).

For orientation: Ki means a dissociation constant, usually derived from enzyme kinetics or from competition with a known ligand.

Assay [1] in a line: Selectivity ratio of Ki for human adenosine A1 receptor expressed in CHO cell membrane to Ki for human adenosine A2A receptor expressed in CHO cell membrane. Format: cell-based.
Assay [2] is described as follows: Selectivity ratio of Ki for human adenosine A2A receptor expressed in CHO cell membrane to Ki for human adenosine A3 receptor expressed in CHO cell membrane. The class given is cell-based.
The target in assay [3] is Adenosine receptors; A1 & A3 (Homo sapiens) (UniProt P30542+P0DMS8). The assay is described as follows: Selectivity ratio of Ki for human adenosine A1 receptor expressed in CHO cell membrane to Ki for human adenosine A3 receptor expressed in CHO cell membrane. The class given is cell-based.
The next assay addresses T1, Adenosine receptor A2b (Homo sapiens, UniProt P29275).
T1 sequence (P29275 whole entry): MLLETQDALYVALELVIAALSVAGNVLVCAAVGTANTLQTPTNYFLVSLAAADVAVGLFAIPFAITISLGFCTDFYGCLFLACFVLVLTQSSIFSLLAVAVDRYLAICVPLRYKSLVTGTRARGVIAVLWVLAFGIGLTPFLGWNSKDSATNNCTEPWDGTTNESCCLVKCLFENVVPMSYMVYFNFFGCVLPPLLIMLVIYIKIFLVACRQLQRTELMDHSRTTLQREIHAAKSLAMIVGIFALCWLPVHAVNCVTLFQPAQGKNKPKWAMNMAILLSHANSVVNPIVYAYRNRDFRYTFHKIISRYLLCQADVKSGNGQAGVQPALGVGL
In words: Antagonist activity at human adenosine A2B receptor expressed in CHO cells assessed as NECA-induced adenylate cyclase activity. The class given is functional, cell-based. The method, boiled down:
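Membranes from stably transfected CHO cells made with a single high-speed spin of the homogenate. Incubated 20 min with about 150 000 cpm [α-³²P]ATP in mixture lacking EDTA and NaCl. IC50 taken from concentration-dependent inhibition of NECA-stimulated adenylyl cyclase using Hill equation.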

The target in a further assay is T2, Adenosine receptor A3 (Homo sapiens, UniProt P0DMS8).
T2 sequence (P0DMS8 whole entry): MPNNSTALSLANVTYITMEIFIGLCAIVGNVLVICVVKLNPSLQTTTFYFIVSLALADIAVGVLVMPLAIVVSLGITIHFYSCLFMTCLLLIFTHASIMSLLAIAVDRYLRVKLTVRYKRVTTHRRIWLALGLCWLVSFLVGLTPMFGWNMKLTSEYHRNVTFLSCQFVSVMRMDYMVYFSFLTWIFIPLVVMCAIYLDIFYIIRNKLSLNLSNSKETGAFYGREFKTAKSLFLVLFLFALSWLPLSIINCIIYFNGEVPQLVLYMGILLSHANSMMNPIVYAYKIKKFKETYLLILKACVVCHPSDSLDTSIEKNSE
The assay is described as follows: Displacement of [3H]NECA from human adenosine A3 receptor expressed in CHO cell membrane. Format: cell membranes. An outline of the steps: (§1)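 CHO cells stably transfected with the human receptor subtype. Membranes were prepared by a 1000g spin to clear fragments and nuclei, then pelleted from the supernatant at 100 000g. Pellet was resuspended in the respective binding buffer, frozen in liquid nitrogen and stored until radioligand competition binding.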

For a further assay, the target named is Adenosine receptor A2a (Homo sapiens, UniProt P29274). The assay is described as follows: Displacement of [3H]NECA from human adenosine A2A receptor expressed in CHO cell membrane. The class given is cell membranes. An outline of the steps:
as §1

In the next assay the target is T3, Adenosine receptor A1 (Homo sapiens, UniProt P30542).
T3 sequence (P30542 whole entry): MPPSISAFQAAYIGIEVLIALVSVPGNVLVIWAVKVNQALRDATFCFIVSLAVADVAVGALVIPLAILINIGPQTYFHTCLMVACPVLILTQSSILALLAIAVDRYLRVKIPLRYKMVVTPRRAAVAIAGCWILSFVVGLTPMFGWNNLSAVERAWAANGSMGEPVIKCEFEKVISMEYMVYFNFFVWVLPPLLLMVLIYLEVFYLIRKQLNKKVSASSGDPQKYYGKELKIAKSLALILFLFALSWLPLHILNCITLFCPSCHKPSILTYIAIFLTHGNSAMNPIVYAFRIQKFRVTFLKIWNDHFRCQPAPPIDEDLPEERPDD
In words: Displacement of [3H]CCPA from human adenosine A1 receptor expressed in CHO cell membrane. The class given is cell membranes. The method, boiled down:
as §1
For orientation: In a radioligand displacement assay an active substance lowers the binding of a labelled ligand.

Bounds are passed on as bounds.

Sequence of Adenosine receptor A2a (P29274 whole entry): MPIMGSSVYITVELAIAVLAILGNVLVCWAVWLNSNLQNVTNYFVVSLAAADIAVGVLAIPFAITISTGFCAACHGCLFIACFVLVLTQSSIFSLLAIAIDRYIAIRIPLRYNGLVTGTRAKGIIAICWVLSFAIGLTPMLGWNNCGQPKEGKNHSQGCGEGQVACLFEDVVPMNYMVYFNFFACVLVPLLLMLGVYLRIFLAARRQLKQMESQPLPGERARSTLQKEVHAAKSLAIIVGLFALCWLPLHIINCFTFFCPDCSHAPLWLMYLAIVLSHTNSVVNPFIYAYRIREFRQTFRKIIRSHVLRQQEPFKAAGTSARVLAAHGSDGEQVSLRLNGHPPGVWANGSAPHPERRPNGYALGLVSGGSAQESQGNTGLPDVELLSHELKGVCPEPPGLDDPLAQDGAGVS

For `COCCNc1nc2nn(C)cc2c2nc(-c3ccco3)nn12`, the Ratio Ki came to 5.9 in assay [1], 1.65 in assay [2] and 9.76 in assay [3]. Further, the inhibition constant (Ki) at Adenosine receptor A2b is > 10000 nM; on Adenosine receptor A3, 246 nM; on Adenosine receptor A2a, 407 nM; on Adenosine receptor A1, 2400 nM.

Take `Cn1cc2c(nc(NC(C)(C)CC(C)(C)C)n3nc(-c4ccco4)nc23)n1`: the Ratio Ki came out at 0.3 in assay [1], 24.8 in assay [2] and 7.55 in assay [3]. Further, the Ki on Adenosine receptor A2b is > 10000 nM; at Adenosine receptor A3, 130 nM; at Adenosine receptor A2a, 3230 nM; at Adenosine receptor A1, 982 nM.

Consider `Cn1cc2c(nc(NCc3ccc(C(F)(F)F)cc3)n3nc(-c4ccco4)nc23)n1`, for which the Ratio Ki in assay [1] came out at 5.02; in assay [2], 16.4; in assay [3] it was 82.5. In addition, the Ki is > 3000 nM on Adenosine receptor A2b, 14.9 nM at Adenosine receptor A3, 245 nM on Adenosine receptor A2a and 1230 nM on Adenosine receptor A1.

With `Cn1cc2c(nc(NCC3CCCCC3)n3nc(-c4ccco4)nc23)n1`, the Ratio Ki in assay [1] is 0.98; in assay [2], 17.2; in assay [3], 17. For the same compound, the Ki on Adenosine receptor A2b came to 9650 nM; at Adenosine receptor A3 it was 47.3 nM; on Adenosine receptor A2a it was 814 nM; on Adenosine receptor A1 it was 802 nM.

For the compound `Cn1cc2c(nc(NC3C4CC5CC(C4)CC3C5)n3nc(-c4ccco4)nc23)n1` (configuration not stated), the figures for the Ratio Ki in assay [1], in assay [2] and in assay [3] were 0.88, 45.1 and 39.9, respectively. For the same compound, the inhibitory constant (Ki) at Adenosine receptor A2b is > 10000 nM; at Adenosine receptor A3, 18.8 nM; on Adenosine receptor A2a it was 848 nM; on Adenosine receptor A1, 750 nM.

On to `Cn1cc2c(nc(NC3CCCCC3)n3nc(-c4ccco4)nc23)n1`, for which the Ratio Ki in assay [1] was 0.71; in assay [2], 27.2; in assay [3], 19.4. For the same compound, the inhibitory constant (Ki) at Adenosine receptor A2b is 6320 nM; at Adenosine receptor A3, 8.57 nM; on Adenosine receptor A2a, 233 nM; at Adenosine receptor A1, 166 nM.

Regarding `C[C@@H](Nc1nc2nn(C)cc2c2nc(-c3ccco3)nn12)c1ccccc1`, the Ratio Ki in assay [1] amounted to 24.7; in assay [2], 10.3; in assay [3], 255. In addition, the Ki stood at 12200 nM at Adenosine receptor A2b, 3.71 nM at Adenosine receptor A3, 38.2 nM at Adenosine receptor A2a and 945 nM at Adenosine receptor A1.

As to `Cn1cc2c(nc(NCCCO)n3nc(-c4ccco4)nc23)n1`, the Ratio Ki in assay [1] is 1.37; in assay [2] it was 0.64; in assay [3], 0.88. Moreover, the Ki is 9300 nM on Adenosine receptor A2b, 241 nM at Adenosine receptor A3, 155 nM on Adenosine receptor A2a and 212 nM at Adenosine receptor A1.

Turning to `Cn1cc2c(nc(NCCc3c[nH]c4ccccc34)n3nc(-c4ccco4)nc23)n1`, the Ratio Ki was determined as 16.2 in assay [1], 2.49 in assay [2] and 40.4 in assay [3]. Further, the Ki on Adenosine receptor A2b was determined as 2870 nM; at Adenosine receptor A3, 30.9 nM; at Adenosine receptor A2a it was 77 nM; at Adenosine receptor A1 it was 1250 nM.

`CCN(CCO)c1nc2nn(C)cc2c2nc(-c3ccco3)nn12`: the Ratio Ki was found to be 2.33 in assay [1], 4.73 in assay [2] and 11 in assay [3]. Also, the Ki was > 10000 nM on Adenosine receptor A2b, 1360 nM at Adenosine receptor A3, 6430 nM at Adenosine receptor A2a and 15000 nM on Adenosine receptor A1.

For `Cn1cc2c(nc(NCCc3ccccc3)n3nc(-c4ccco4)nc23)n1`, the figures for the Ratio Ki in assay [1], in assay [2] and in assay [3] were 15.9, 0.87 and 13.9, respectively. Also, the Ki was found to be 2790 nM on Adenosine receptor A2b, 52.8 nM on Adenosine receptor A3, 46.1 nM on Adenosine receptor A2a and 733 nM at Adenosine receptor A1.

For the compound `Cn1cc2c(nc(NC(c3ccccc3)c3ccccc3)n3nc(-c4ccco4)nc23)n1`, the values for the Ratio Ki in assay [1], in assay [2] and in assay [3] were 0.19, 1080 and 204, respectively. Moreover, the Ki on Adenosine receptor A2b was > 10000 nM; at Adenosine receptor A3, 0.83 nM; on Adenosine receptor A2a, 900 nM; at Adenosine receptor A1, 169 nM.

`Cn1cc2c(nc(NCCOc3ccccc3)n3nc(-c4ccco4)nc23)n1`: the values for the Ratio Ki in assay [1], in assay [2] and in assay [3] were 5.34, 3.13 and 16.7, respectively. Also, the Ki stood at 7500 nM at Adenosine receptor A2b, 38.6 nM at Adenosine receptor A3, 121 nM at Adenosine receptor A2a and 646 nM at Adenosine receptor A1.

As to `CCOc1nc2nn(C)cc2c2nc(-c3ccco3)nn12`, the Ratio Ki in assay [1] came out at 1.27; in assay [2], 33.6; in assay [3], 42.6. The Ki at Adenosine receptor A2b is > 10000 nM; on Adenosine receptor A3, 182 nM; at Adenosine receptor A2a it was 6120 nM; at Adenosine receptor A1, 7750 nM.

Regarding `CN(Cc1ccccc1)c1nc2nn(C)cc2c2nc(-c3ccco3)nn12`, the results for the Ratio Ki in assay [1], in assay [2] and in assay [3] were 0.52, 60 and 31.4, respectively. The Ki was > 10000 nM on Adenosine receptor A2b, 18 nM at Adenosine receptor A3, 1080 nM at Adenosine receptor A2a and 566 nM on Adenosine receptor A1.

Turning to `Cn1cc2c(nc(NCCO)n3nc(-c4ccco4)nc23)n1`, the Ratio Ki in assay [1] is 4.13; in assay [2], 0.51; in assay [3], 2.1. Besides, the Ki on Adenosine receptor A2b turned out to be 7470 nM; at Adenosine receptor A3, 309 nM; on Adenosine receptor A2a, 157 nM; on Adenosine receptor A1, 649 nM.
